Assays:
[1] = test system: P388; assay: Concentration that reduces the number of colonies formed by 50% in a clonogenic assay with P388 leukemia cells.; format: functional, cell-based, Mus musculus
Summary of the method: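 P388 cells were kept in suspension culture. Colony-forming assay was run in 0.17% agarose, with colony formation and IC50 (50% reduction in colonies versus controls) measured as in the B16 assay. That assay used a 2 h exposure and 5 days of colony growth.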

[2] = test system: B16; assay: Concentration that reduces the number of colonies formed by 50% in a clonogenic assay with B16 mouse melanoma cells.; format: functional, cell-based
Summary of the method: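 B16 melanoma F10 monolayers were grown in MEM with 10% calf serum. Cells were plated at 5000/plate and attached overnight. They were exposed to compound for 2 h, diluted from a 2 mM ethanol stock into MEM, then washed with PBS. Colonies of more than 50 cells were grown for 5 days at 37 °C and stained with crystal violet, in triplicate. IC50 is the 50% reduction in colonies versus controls.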

[3] = test system: Mus musculus; assay: Maximally tolerated dose (MTD) in tumor bearing mice on a daily times 5 ip regimen.; format: functional, organism-based
Summary of the method: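 B6D2F1 mice inoculated ip with 10^6 P388 leukemia cells, randomized into groups of six after the inoculum was checked sterile in thioglycolate broth. Dosing ip on days 1-5, starting 24 h after inoculation. Vehicle was DMA, ethanol and Cremophor (10% final), diluted with saline for lower doses and prepared just before injection. Mortality monitored daily up to 45 days.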

[4] = test system: P388; assay: Ratio of in vitro cytotoxic potency in P388 / B16 cell lines; format: functional, cell-based; conditions: Mus musculus
Summary of the method: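 Ratio of IC50 in the P388 colony-forming assay (0.17% agarose) to IC50 in the B16 clonogenic assay. Both assays used a 2 h drug exposure and counted colonies against controls.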

[5] = test system: P388; assay: Antitumor activity expressed as increase in median life span (ILS) measured in mice inoculated (ip) with P388 leukemia cells; format: functional, organism-based; conditions: Mus musculus
Summary of the method: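 Mice B6D2F1, inoculated ip with 10^6 P388 leukemia cells. After 24 h, with the inoculum confirmed free of bacteria by thioglycolate broth, mice were randomized into groups of six. Dosing was ip on days 1-5. The vehicle held DMA, ethanol and Cremophor at 10% final, with dilutions in saline. Mice were monitored daily for 45 days. ILS is the % increase in MST over untreated controls. The value reported is the maximum ILS from dose-response studies bracketing the maximally tolerated dose.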

Row | IC50 [1] [µM] | IC50 [2] [µM] | Substance | MTD [3] [µM/kg] | Ratio [4] | ILSmax [5] [%]
1 | 100 | 60 | GOLD SODIUM THIOMALATE [listing 1 of 2 here] | – | – | –
2 | – | – | GOLD SODIUM THIOMALATE [listing 2 of 2 here] | 300 | 1.67 | 24
